Bounds are passed on as bounds.

Data set [1] has as its target T1, Fibroblast growth factor receptor 3 (Homo sapiens, UniProt P22607). In words: Inhibition of recombinant human N-terminal His6-tagged FGFR3 (447 to 761 residues) expressed in baculovirus infected Sf21 insect cells using poly (Glu, Tyr)4:1 as substrate measured after 1 hr by ELISA. The method, boiled down: (§1)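 Recombinant kinase was incubated with compound in reaction buffer containing 5 μM ATP, in wells precoated with poly(Glu,Tyr) 4:1, for 1 h at 37 °C. Phosphorylation was detected by ELISA.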
In general terms: In an ELISA, binding on a coated surface is turned into a signal by an enzyme label.

Data set [2] concerns the target Ephrin type-A receptor 2 (Homo sapiens) (UniProt P29317). In words: Inhibition of recombinant human N-terminal His6-tagged EphA2 (596 to 900 residues) expressed in baculovirus infected Sf21 insect cells at 1000 nM using poly (Glu, Tyr)4:1 as substrate measured after 1 hr by ELISA relative to control. The method, boiled down:
as §1

The target in data set [3] is Insulin-like growth factor 1 receptor (Homo sapiens) (UniProt P08069). Description: Inhibition of recombinant human N-terminal His6-tagged IGF1R (959 to end residues) expressed in baculovirus infected Sf21 insect cells at 1000 nM using poly (Glu, Tyr)4:1 as substrate measured after 1 hr by ELISA relative to control. The method, boiled down: (§2)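 ELISA kinase assay: recombinant kinase added to wells precoated with poly(Glu,Tyr)4:1 and incubated with compound in reaction buffer containing 5 μM ATP, 37 °C for 1 h; wells then washed before antibody detection.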
Insulin-like growth factor 1 receptor (Homo sapiens), sequence (P08069 31-736 limits assumed): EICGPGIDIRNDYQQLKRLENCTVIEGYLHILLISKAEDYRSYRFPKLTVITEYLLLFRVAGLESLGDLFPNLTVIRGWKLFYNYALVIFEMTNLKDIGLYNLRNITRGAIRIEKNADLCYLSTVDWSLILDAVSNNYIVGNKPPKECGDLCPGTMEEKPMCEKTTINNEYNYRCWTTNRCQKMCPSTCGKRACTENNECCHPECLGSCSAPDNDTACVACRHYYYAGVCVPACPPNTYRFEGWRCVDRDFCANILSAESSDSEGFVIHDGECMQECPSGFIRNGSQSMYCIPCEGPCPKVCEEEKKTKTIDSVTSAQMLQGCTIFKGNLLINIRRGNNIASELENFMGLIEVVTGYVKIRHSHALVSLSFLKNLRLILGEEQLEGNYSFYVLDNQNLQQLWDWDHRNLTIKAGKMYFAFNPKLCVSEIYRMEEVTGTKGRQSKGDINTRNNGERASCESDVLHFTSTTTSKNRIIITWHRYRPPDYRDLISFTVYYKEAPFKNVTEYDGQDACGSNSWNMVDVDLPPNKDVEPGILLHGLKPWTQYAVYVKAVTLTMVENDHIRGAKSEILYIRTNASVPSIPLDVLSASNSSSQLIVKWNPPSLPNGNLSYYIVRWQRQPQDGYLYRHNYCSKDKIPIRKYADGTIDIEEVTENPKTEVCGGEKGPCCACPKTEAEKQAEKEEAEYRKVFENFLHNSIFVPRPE
Insulin-like growth factor 1 receptor (Homo sapiens), sequence (P08069 741-1367 limits assumed): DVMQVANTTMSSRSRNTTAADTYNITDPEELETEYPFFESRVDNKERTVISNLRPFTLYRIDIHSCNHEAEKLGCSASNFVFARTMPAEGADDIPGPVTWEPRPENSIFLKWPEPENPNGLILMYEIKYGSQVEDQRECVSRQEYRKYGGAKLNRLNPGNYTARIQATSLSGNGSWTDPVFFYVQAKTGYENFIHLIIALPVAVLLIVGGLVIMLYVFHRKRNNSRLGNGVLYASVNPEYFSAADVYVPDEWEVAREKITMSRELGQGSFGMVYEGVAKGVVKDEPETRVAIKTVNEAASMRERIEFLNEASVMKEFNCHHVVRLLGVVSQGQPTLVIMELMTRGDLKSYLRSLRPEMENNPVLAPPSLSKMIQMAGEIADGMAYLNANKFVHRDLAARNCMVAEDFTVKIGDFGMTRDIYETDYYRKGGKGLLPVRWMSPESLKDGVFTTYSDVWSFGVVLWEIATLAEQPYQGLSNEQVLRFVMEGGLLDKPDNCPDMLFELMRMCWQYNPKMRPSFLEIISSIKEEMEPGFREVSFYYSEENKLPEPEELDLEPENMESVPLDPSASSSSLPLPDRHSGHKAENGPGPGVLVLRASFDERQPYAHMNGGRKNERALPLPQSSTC

For data set [4], the target named is Tyrosine-protein kinase ITK/TSK (Homo sapiens) (UniProt Q08881). In words: Inhibition of recombinant human N-terminal His6-tagged ITK (352 to 617 residues) expressed in baculovirus infected Sf21 insect cells at 1000 nM using poly (Glu, Tyr)4:1 as substrate measured after 1 hr by ELISA relative to control. The method, boiled down:
as §2

In data set [5] the target is Platelet-derived growth factor receptor beta (Homo sapiens) (UniProt P09619). In words: Inhibition of recombinant human N-terminal His6-tagged PDGFRbeta (557 to end residues) expressed in baculovirus infected Sf21 insect cells at 100 nM using poly (Glu, Tyr)4:1 as substrate measured after 1 hr by ELISA relative to control. The essentials:
as §2

The target in data set [6] is Epidermal growth factor receptor (Homo sapiens) (UniProt P00533). Description: Inhibition of recombinant human N-terminal GST-tagged EGFR (696 to end residues) expressed in baculovirus infected Sf21 insect cells at 100 nM using poly (Glu, Tyr)4:1 as substrate measured after 1 hr by ELISA relative to control. The essentials:
as §1

The target of data set [7] is Proto-oncogene tyrosine-protein kinase Src (Homo sapiens) (UniProt P12931). In words: Inhibition of recombinant human full-length N-terminal His6-tagged Src expressed in Sf21 insect cells at 100 nM using poly (Glu, Tyr)4:1 as substrate measured after 1 hr by ELISA relative to control. The method, boiled down:
as §2

For data set [8], the target named is T1, Fibroblast growth factor receptor 3. Description: Inhibition of recombinant human N-terminal His6-tagged FGFR3 (447 to 761 residues) expressed in baculovirus infected Sf21 insect cells at 100 nM using poly (Glu, Tyr)4:1 as substrate measured after 1 hr by ELISA relative to control. The essentials: as §1
The target in data set [9] is Fibroblast growth factor receptor 4 (Homo sapiens, UniProt P22455). In words: Inhibition of recombinant human N-terminal His6-tagged FGFR4 (442 to 755 residues) expressed in baculovirus infected Sf21 insect cells at 100 nM using poly (Glu, Tyr)4:1 as substrate measured after 1 hr by ELISA relative to control. The essentials:
as §1

Data set [10] deals with Activated CDC42 kinase 1 (Homo sapiens) (UniProt Q07912). Description: Inhibition of recombinant human N-terminal GST-tagged ACK1 (1 to 389 residues) expressed in baculovirus infected Sf21 insect cells at 100 nM using poly (Glu, Tyr)4:1 as substrate measured after 1 hr by ELISA relative to control. The method, boiled down:
as §1

For data set [11], the target named is Proto-oncogene tyrosine-protein kinase receptor Ret (Homo sapiens) (UniProt P07949). Description: Inhibition of recombinant human N-terminal GST-tagged RET (658 to end residues) expressed in baculovirus infected Sf21 insect cells at 10 nM using poly (Glu, Tyr)4:1 as substrate measured after 1 hr by ELISA relative to control. The method, boiled down: as §1

Data set [12] has as its target Macrophage colony-stimulating factor 1 receptor (Mus musculus) (UniProt P09581). Description: Inhibition of CSF1R in CSF1-stimulated mouse RAW264.7 cells assessed as reduction in AKT phosphorylation preincubated for 6 hrs followed by CSF1 stimulation and measured after 20 mins by Western blot analysis. It counts as cell-based. The method, boiled down:
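RAW264.7 cells were plated in six-well plates overnight, treated with compound for 6 h, then stimulated with CSF-1 100 ng/mL for 20 min. Lysates were normalized by BCA, run on 10% SDS-PAGE, and blotted with antibodies to phospho-CSF1R (Tyr723), CSF1R, phospho-Akt (Ser473), Akt and actin.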

Data set [13] has as its system RAW264.7. In words: Antiinflammatory activity in mouse RAW264.7 cells assessed as reduction in LPS-induced TNFalpha release measured after 24 hrs by ELISA. It counts as functional, cell-based. The settings on record: RAW264.7, 24 h. The method, boiled down:
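RAW264.7 cells in DMEM with 10% FBS and 0.125% DMSO were incubated with compound, then primed with LPS 1 μg/mL for 24 h. Supernatant TNF-α and IL-6 measured by mouse ELISA. IC50 from log(inhibitor) versus normalized response nonlinear fit.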

Data set [14] in a line: Cytotoxicity against mouse RAW264.7 cells assessed as reduction in cell viability measured after 24 hrs by CCK8 assay. It counts as cell-based. The essentials:
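RAW264.7 cells were seeded in triplicate in DMEM and exposed to compound for 24 h. CCK-8 was added, incubated 1 h, and absorbance read at 450 nm with 570 nm reference. CC50 from log(inhibitor) versus normalized response nonlinear fit.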

The nature of data set [15]: AUC (0 to t) in Sprague-Dawley rat at 5 mg/kg, po administered via gavage by LC-MS/MS analysis. It counts as ADME, organism-based. The settings on record: in vivo. The essentials: (§3)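 Male SD rats (200 ± 20 g) were fasted 12 h with free access to water, n = 3 per group. One group received 2 mg/kg iv in DMSO/EtOH/PEG300/saline (5/5/40/50). The other received 5 mg/kg by oral gavage in DMSO/HPMC (5/95). Femoral-vein plasma was taken at 15–1440 min, methanol-precipitated with internal standard, and measured by LC–MS/MS. Noncompartmental analysis; AUC by trapezoidal method.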

The nature of data set [16]: AUC (0 to t) in Sprague-Dawley rat at 2 mg/kg, iv administered […] by LC-MS/MS analysis. It counts as ADME, organism-based. The settings on record: in vivo. The method, boiled down: as §3
Data set [17] in a line: Clearance in Sprague-Dawley rat at 2 mg/kg, iv administered […] by LC-MS/MS analysis. It counts as ADME, organism-based. To be noted: in vivo. The method, boiled down:
as §3

Data set [18] can be described thus: Volume of distribution at steady state in Sprague-Dawley rat at 2 mg/kg, iv administered […] by LC-MS/MS analysis. The settings on record: in vivo, read-out: Vdss. It counts as ADME, organism-based. The method, boiled down:
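Male SD rats (200 ± 20 g), fasted 12 h, n = 3; single intravenous dose of 2 mg/kg in DMSO/EtOH/PEG300/saline (5/5/40/50). Femoral vein blood at 15–1440 min; plasma precipitated with methanol containing internal standard, assayed by LC–MS/MS; noncompartmental analysis (MRT = AUMC/AUC, Vss = CL × MRT).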

Tyrosine-protein kinase ITK/TSK (Homo sapiens), sequence (Q08881 whole entry, the tested form may be a part): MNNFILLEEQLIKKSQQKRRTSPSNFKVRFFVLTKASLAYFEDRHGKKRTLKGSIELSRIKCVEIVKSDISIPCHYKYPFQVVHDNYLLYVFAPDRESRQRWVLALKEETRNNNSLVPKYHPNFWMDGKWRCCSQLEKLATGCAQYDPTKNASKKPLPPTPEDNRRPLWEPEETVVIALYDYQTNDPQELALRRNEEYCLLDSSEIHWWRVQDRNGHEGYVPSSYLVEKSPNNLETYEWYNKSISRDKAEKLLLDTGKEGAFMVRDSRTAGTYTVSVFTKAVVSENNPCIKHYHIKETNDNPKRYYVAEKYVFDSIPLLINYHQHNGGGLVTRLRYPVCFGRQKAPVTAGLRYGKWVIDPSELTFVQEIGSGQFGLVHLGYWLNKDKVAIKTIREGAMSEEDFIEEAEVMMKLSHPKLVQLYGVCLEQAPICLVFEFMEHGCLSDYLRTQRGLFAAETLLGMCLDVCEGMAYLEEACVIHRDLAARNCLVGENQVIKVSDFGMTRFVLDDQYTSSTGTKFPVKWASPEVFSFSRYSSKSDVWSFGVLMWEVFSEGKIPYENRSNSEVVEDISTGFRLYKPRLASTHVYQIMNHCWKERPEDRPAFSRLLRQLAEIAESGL
Fibroblast growth factor receptor 4, sequence (P22455 22-802 limits assumed): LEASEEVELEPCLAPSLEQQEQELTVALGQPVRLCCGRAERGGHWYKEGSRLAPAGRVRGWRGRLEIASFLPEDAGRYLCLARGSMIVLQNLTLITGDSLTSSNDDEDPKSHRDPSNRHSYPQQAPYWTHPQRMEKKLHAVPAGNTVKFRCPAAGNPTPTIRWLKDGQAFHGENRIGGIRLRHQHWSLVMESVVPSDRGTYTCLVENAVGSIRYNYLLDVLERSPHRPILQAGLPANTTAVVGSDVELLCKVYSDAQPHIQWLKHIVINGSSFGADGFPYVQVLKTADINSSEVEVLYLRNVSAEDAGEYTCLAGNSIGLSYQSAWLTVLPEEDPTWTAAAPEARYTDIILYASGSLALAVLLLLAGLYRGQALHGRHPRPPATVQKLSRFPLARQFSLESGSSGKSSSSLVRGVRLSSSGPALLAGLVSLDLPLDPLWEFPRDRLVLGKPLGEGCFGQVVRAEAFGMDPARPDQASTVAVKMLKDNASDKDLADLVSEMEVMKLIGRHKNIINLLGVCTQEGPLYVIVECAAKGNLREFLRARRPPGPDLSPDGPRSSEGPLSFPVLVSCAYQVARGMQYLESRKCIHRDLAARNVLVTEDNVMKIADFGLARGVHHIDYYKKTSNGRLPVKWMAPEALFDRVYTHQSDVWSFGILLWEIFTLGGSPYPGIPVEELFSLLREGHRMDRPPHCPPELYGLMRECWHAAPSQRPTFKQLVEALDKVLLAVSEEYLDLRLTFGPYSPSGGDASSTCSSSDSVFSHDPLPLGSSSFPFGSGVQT
Proto-oncogene tyrosine-protein kinase Src (Homo sapiens), sequence (P12931 2-536 limits assumed): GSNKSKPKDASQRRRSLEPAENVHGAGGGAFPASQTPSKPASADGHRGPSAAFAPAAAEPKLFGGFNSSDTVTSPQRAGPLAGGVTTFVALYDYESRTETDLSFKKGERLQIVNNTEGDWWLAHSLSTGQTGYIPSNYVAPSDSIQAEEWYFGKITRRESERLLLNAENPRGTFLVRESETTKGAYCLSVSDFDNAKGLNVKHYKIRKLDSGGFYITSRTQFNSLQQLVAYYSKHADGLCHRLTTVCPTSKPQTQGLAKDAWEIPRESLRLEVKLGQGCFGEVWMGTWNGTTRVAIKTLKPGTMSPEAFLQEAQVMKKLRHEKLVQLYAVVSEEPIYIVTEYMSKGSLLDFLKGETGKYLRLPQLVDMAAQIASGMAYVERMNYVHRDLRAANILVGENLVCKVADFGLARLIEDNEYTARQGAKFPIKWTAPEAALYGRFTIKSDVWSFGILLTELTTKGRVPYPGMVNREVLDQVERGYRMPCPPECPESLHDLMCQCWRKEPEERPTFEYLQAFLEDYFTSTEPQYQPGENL
Epidermal growth factor receptor (Homo sapiens), sequence (P00533 whole entry): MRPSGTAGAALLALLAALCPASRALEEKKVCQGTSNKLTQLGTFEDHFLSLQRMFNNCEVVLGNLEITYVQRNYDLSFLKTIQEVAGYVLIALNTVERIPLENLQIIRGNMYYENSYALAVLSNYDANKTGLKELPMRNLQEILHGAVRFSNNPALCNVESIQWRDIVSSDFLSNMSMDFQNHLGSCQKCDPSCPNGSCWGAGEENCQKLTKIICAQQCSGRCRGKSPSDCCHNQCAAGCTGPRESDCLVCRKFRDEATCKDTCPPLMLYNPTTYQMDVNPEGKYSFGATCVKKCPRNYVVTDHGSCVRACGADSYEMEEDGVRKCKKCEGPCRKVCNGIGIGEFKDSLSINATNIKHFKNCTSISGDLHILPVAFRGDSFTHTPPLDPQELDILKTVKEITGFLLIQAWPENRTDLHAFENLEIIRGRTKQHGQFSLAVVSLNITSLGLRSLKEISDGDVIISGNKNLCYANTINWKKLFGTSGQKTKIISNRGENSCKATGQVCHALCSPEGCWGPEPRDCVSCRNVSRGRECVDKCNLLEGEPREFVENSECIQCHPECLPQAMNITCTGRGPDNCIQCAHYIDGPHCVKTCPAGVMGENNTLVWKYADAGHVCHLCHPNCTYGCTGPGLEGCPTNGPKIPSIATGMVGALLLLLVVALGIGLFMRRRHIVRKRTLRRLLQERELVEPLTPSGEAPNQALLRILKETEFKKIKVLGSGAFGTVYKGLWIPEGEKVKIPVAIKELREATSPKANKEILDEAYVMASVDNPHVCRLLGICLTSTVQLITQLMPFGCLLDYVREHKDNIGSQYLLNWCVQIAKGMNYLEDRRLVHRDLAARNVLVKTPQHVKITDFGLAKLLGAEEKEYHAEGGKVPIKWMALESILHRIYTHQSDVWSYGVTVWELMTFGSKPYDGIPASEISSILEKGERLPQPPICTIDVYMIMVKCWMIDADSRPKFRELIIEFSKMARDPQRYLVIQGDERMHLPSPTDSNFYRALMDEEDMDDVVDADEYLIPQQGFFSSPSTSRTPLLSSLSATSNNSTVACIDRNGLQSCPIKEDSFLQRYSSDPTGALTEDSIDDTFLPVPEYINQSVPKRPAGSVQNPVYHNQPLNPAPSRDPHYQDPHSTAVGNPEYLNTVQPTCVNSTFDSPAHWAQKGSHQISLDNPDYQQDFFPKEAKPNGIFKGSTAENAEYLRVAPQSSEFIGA

Take `Cc1ccc(C(=O)Nc2ccc(Cl)cc2)cc1C#Cc1cc(-c2cnn(C)c2)cnc1N`: the IC50 in data set [1] is above 1000 nM; in [13], 110 nM. For the same molecule, the inhibition in data set [2] is 92.3%; in [3] it was 0%; in data set [4], 7.4%; in data set [5] it was 70.5%; in data set [6] it was 7.4%; in [7], 61.7%. Moreover, the inhibition is 0% in [8]; 0% in data set [9]; 10.3% in data set [10]; 42.7% in [11]; “Dose-dependent effect” in [12]. Further, in [14], the CC50 at 24 h amounted to 66000 nM. For the same molecule, the results for the AUC(0-t) in [15] and in [16] were 634 ng·h/mL and 729 ng·h/mL, respectively. The clearance in data set [17] came to 46 mL/min/kg. Also, the Vd in data set [18] was 6.34 L/kg.

A word on the IC50: it is the concentration at which inhibition is half-maximal. Broadly, the inhibition is the drop in the measured response relative to a control, in per cent. As usually defined, the CC50 is the concentration giving 50% cytotoxicity. A word on the AUC(0-t): it is exposure summed from dosing to a finite time, without extrapolation to infinity. Read a low AUC(0-t) as low exposure.

Values taken from ChEMBL document CHEMBL4321879, “Novel Class of Colony-Stimulating Factor 1 Receptor Kinase Inhibitors Based on an o-Aminopyridyl Alkynyl Scaffold as Potential Treatment for Inflammatory Disorders” (J Med Chem, 2020).
